Tests used:
Rattus norvegicus = test: Antipsychotic activity in orally dosed Sprague-Dawley rat assessed as inhibition of PCP-induced hyperactivity administered 20 mins before PCP stimulation and measured after 1 hr; type: functional, organism-based; conditions: dose 1-10 mg/kg, time 80.0 min
Method in brief: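 Male Sprague-Dawley rats dosed orally 20 min before PCP (5 mg/kg) injection. Locomotor activity recorded for 1 h after PCP, read as total travel distance. Mean ± standard error of the mean, n = 8-10 per group.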

[1] = biological target: T1, Adrenergic receptor alpha-1 (Rattus norvegicus, UniProt P15823+P23944+P43140); test: Displacement of [3H]-prazosin from adrenergic alpha1 in rat cerebral cortex; type: tissue-based
T1 sequence (P15823 whole entry): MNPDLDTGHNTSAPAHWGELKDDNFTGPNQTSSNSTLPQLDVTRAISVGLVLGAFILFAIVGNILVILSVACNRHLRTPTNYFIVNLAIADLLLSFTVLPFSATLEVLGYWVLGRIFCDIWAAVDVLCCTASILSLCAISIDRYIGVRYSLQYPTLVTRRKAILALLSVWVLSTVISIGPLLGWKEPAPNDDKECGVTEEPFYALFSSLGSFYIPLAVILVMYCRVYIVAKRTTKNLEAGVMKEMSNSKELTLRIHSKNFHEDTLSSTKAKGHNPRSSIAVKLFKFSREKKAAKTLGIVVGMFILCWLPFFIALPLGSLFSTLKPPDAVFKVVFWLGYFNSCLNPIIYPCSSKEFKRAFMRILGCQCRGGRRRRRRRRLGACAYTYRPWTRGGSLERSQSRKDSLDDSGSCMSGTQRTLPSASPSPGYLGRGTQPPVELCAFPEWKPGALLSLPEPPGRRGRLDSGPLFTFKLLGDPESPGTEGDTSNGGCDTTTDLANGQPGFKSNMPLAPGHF
T1 sequence (P23944 whole entry): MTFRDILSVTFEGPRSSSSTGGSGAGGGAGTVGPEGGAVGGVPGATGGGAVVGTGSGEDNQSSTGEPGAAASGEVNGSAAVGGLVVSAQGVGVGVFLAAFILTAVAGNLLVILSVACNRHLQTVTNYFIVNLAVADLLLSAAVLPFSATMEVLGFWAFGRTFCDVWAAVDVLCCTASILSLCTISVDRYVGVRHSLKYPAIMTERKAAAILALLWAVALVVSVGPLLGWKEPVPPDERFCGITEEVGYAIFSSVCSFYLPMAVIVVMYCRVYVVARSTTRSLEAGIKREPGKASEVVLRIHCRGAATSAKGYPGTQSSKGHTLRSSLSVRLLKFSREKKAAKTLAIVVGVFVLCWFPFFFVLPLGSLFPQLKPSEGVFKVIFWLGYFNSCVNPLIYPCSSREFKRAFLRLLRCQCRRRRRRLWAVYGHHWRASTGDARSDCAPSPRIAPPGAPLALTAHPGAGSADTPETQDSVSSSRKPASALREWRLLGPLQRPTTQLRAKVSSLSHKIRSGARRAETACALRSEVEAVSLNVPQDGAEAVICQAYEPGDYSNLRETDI
T1 sequence (P43140 whole entry): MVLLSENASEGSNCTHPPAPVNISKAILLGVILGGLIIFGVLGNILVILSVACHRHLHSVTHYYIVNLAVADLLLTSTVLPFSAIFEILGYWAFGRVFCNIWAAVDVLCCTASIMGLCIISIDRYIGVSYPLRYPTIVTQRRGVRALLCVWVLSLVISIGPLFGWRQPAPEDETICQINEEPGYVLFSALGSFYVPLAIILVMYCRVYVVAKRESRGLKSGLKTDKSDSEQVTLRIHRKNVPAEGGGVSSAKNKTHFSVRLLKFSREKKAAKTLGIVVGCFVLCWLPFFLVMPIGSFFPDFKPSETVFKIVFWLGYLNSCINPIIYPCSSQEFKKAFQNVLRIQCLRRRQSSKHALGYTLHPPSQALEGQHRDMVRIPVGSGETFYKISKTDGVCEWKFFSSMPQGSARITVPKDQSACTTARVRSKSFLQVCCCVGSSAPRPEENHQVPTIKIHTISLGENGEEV
Method in brief: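 Eight-concentration displacement curves, two independent experiments in duplicate, value is the mean Ki.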

[2] = biological target: T2, Adrenergic receptor alpha-1 (Homo sapiens, UniProt P35348+P25100+P35368); test: Binding affinity to adrenergic alpha1 receptor (unknown origin); type: protein assay
T2 sequence (P35348 whole entry): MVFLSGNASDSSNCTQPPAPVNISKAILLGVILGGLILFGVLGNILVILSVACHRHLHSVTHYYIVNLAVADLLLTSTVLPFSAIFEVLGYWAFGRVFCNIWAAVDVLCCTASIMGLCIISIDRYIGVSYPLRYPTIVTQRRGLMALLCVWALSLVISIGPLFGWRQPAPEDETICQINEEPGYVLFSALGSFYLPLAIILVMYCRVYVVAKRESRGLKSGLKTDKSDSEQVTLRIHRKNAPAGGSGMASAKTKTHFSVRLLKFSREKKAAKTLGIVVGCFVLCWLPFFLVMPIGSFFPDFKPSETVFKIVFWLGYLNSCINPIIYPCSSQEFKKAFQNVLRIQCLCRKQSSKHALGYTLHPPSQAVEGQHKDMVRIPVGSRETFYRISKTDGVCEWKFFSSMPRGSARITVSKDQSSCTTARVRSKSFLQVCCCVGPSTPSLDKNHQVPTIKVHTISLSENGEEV
T2 sequence (P25100 whole entry): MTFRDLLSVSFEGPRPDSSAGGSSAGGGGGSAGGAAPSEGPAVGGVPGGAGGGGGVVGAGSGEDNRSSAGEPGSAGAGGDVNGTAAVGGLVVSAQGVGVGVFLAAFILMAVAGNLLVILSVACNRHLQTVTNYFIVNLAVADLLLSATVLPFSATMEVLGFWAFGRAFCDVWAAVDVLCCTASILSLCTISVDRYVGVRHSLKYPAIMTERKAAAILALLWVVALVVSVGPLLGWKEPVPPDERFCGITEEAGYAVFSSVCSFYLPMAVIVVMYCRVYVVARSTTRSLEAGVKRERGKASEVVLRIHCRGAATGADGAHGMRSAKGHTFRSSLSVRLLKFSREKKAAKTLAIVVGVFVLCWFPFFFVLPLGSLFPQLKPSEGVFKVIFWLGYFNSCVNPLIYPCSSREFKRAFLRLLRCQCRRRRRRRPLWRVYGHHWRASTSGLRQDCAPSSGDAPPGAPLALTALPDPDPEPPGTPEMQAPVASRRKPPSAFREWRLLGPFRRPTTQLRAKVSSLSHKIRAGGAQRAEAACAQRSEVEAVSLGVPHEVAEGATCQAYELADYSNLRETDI
T2 sequence (P35368 whole entry): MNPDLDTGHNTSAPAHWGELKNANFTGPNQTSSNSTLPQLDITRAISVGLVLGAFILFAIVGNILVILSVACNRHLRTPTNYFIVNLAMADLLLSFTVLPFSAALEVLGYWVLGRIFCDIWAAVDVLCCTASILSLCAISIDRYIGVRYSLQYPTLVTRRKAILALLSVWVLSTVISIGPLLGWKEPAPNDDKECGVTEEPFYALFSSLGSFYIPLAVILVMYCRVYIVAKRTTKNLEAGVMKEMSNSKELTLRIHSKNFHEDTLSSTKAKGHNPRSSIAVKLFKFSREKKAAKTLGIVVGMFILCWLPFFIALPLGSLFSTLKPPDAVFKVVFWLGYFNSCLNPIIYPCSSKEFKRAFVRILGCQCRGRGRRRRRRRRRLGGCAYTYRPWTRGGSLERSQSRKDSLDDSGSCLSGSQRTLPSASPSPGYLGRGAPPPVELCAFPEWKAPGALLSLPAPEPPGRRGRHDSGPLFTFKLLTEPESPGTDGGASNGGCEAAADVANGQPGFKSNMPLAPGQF

Row | SMILES | Activity (Rattus norvegicus) | Ki [1] | Ki [2]
1 | CN(C)C(=O)N[C@H]1CC[C@H](CCN2CCN(c3cccc(Cl)c3Cl)CC2)CC1 [CARIPRAZINE] | Dose-dependent effect | 155 nM | 
2 | CN1CC2c3ccccc3Oc3ccc(Cl)cc3C2C1 (stereo not drawn) [ASENAPINE] |  |  | 1.2 nM
